The subject of assay [1] is HepG2. The experiment in a line: Cytotoxicity against human HepG2 cells at 10 uM after 24 hrs using crystal violet staining by microplate reader analysis. Format: functional. To be noted: HepG2, 24 h. An outline of the steps: (§1)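 HepG2 cells in MEM with 10% FBS were seeded at 10 000 cells/well and grown 24 h. The medium was then replaced with fresh medium/10% FBS, and cells were exposed to inhibitors for 24 h, or to none. Cells were fixed with 1.1% glutaraldehyde, stained with 0.1% crystal violet and solubilised in 10% acetic acid. A590 was converted to cell number with a standard curve.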

The species named for assay [2] is Homo sapiens. The assay is described as follows: Inhibition of human choline kinase assessed as incorporation of 14C from [methyl-14C]choline into phosphocholine at 50 uM after 20 mins by liquid scintillation counter. An outline of the steps: (§2)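 Enzyme source was HepG2 cytosol (cells sonicated in 275 mM Tris pH 8.5, 12000 g supernatant), about 50 µg protein. Final mix: 100 mM Tris pH 8.5, 10 mM MgCl2, 10 mM ATP, with inhibitor. Started with 1 mM [methyl-14C]choline, 37 °C for 20 min, stopped by boiling. Phosphocholine was separated on silica TLC and counted by scintillation. IC50 was derived from the concentration series.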

The species entered for assay [3] is Homo sapiens. The experiment in a line: Inhibition of human choline kinase assessed as incorporation of 14C from [methyl-14C]choline into phosphocholine at 10 uM after 20 mins by liquid scintillation counter. An outline of the steps:
as §2

The subject of assay [4] is HepG2. The experiment in a line: Cytotoxicity against human HepG2 cells at 50 uM after 24 hrs using crystal violet staining by microplate reader analysis. Format: functional. Particulars: HepG2, 24 h. An outline of the steps:
as §1

For assay [5], the system named is HepG2. The assay is described as follows: Cytotoxicity against human HepG2 cells after 24 hrs using crystal violet staining by microplate reader analysis. To be noted: HepG2, 24 h. Format: functional, cell-based. The method in brief: as §1
The nature of assay [6]: Inhibition of human choline kinase assessed as incorporation of 14C from [methyl-14C]choline into phosphocholine after 20 mins by liquid scintillation counter. The method in brief: as §2

What is called inhibition is the drop in the measured response relative to a control, in per cent. Usually IC50 stands for the concentration at which inhibition is half-maximal.

The compound `Nc1ncn(Cc2ccc(CCc3ccc(C[n+]4ccc(N5CCCC5)cc4)cc3)cc2)c2ncnc1-2` had an inhibition at 10 µM in the assay with HepG2 [1] of 11.6%. Further, the inhibition worked out at 24.8% in the assay filed under Homo sapiens [2] and 0.1% in the assay filed under Homo sapiens [3]. In the assay on HepG2 [4], the inhibition at 50 µM was 30%.
With `CN(C)c1cc[n+](Cc2ccc(CCCCc3ccc(Cn4cnc5c(N)ncnc54)cc3)cc2)cc1`, the IC50 was found to be 49.7 µM in the assay with HepG2 [5] and 10.7 µM in assay [6]. The inhibition at 10 µM in the assay on HepG2 [1] stood at 10.2%. The inhibition in the assay filed under Homo sapiens [2] stood at 89.7%; in the assay filed under Homo sapiens [3] it was 66.7%. In addition, the inhibition at 50 µM with HepG2 [4] came out at 45.5%.
`Nc1ncnc2c1ncn2Cc1ccc(CCCCc2ccc(C[n+]3ccc(N4CCCC4)cc3)cc2)cc1`: in the assay with HepG2 [1], at 10 µM the inhibition was 15.4%. Further, the inhibition in the assay filed under Homo sapiens [2] was 41.9%; in the assay filed under Homo sapiens [3], 36.9%. This compound yielded an inhibition at 50 µM in the assay on HepG2 [4] of 90.1%.
In the case of `CN(C)c1cc[n+](Cc2ccc(CCc3ccc(Cn4cnc5c(N)ncnc54)cc3)cc2)cc1`, at 10 µM the inhibition with HepG2 [1] was 10.5%. The values for the inhibition in the assay listed under Homo sapiens [2] and in the assay filed under Homo sapiens [3] were 81% and 38.6%, respectively. In the assay on HepG2 [4], at 50 µM the inhibition was 10.5%.
The compound `CN(C)c1cc[n+](Cc2ccc(-c3ccc(Cn4cnc5c(N)ncnc54)cc3)cc2)cc1` came in with an inhibition at 10 µM in the assay with HepG2 [1] of 0%. Moreover, the inhibition turned out to be 51% in the assay listed under Homo sapiens [2] and 37.6% in the assay filed under Homo sapiens [3]. The same compound had an inhibition at 50 µM in the assay on HepG2 [4] of 10.3%.
Regarding `CN(C)c1cc[n+](Cc2ccc(-c3ccc(Cn4cnc(N)c5ncnc4-5)cc3)cc2)cc1`, the IC50 in assay [6] stood at 6.21 µM. Besides, the inhibition at 10 µM with HepG2 [1] was found to be 10%. Moreover, the inhibition in the assay listed under Homo sapiens [2] turned out to be 71.4%; in the assay listed under Homo sapiens [3] it was 62.3%. The compound also yielded an inhibition at 50 µM in the assay on HepG2 [4] of 7%.
Turning to `Nc1ncnc2c1ncn2Cc1ccc(-c2ccc(C[n+]3ccc(N4CCCC4)cc3)cc2)cc1`, the inhibition at 10 µM in the assay with HepG2 [1] is 10.4%. For the same compound, the inhibition in the assay filed under Homo sapiens [2] was determined as 72.8%; in the assay listed under Homo sapiens [3], 50.2%. In the assay with HepG2 [4], this compound registered an inhibition at 50 µM of 45%.
Take `CN(C)c1cc[n+](Cc2ccc(CCCCc3ccc(Cn4cnc(N)c5ncnc4-5)cc3)cc2)cc1`: in the assay on HepG2 [5], the IC50 is 38.9 µM. For the same compound, at 10 µM the inhibition in the assay with HepG2 [1] was 14.3%. Also, the inhibition in the assay listed under Homo sapiens [2] turned out to be 68.2%; in the assay filed under Homo sapiens [3], 61.3%. This compound registered an inhibition at 50 µM with HepG2 [4] of 56.1%.
Compound `Nc1ncn(Cc2ccc(CCCCc3ccc(C[n+]4ccc(N5CCCC5)cc4)cc3)cc2)c2ncnc1-2` registered an inhibition at 10 µM with HepG2 [1] of 13.7%. Also, the inhibition in the assay filed under Homo sapiens [2] worked out at 59.9%; in the assay listed under Homo sapiens [3] it was 22.6%. Besides, testing at 50 µM with HepG2 [4] gave an inhibition of 46.5%.
Compound `CN(C)c1cc[n+](Cc2ccc(Cn3cnc(N)c4ncnc3-4)cc2)cc1` gave an inhibition at 10 µM in the assay with HepG2 [1] of 10.3%. In addition, the figures for the inhibition in the assay listed under Homo sapiens [2] and in the assay filed under Homo sapiens [3] were 50.2% and 25%, respectively. Moreover, in the assay with HepG2 [4], the inhibition at 50 µM was 2.5%.
On to `CN(C)c1cc[n+](Cc2ccc(Cn3cnc4c(N)ncnc43)cc2)cc1`, for which, in the assay with HepG2 [1], at 10 µM the inhibition was 0%. The inhibition worked out at 54.1% in the assay filed under Homo sapiens [2] and 46.7% in the assay filed under Homo sapiens [3]. In addition, in the assay with HepG2 [4], the inhibition at 50 µM was determined as 5.1%.
The like results for `Nc1ncnc2c1ncn2Cc1ccc(C[n+]2ccc(N3CCCC3)cc2)cc1` were, in that order, 0%, 27%, 0% and 15.5%.
For `Nc1ncnc2c1ncn2Cc1ccc(CCc2ccc(C[n+]3ccc(N4CCCC4)cc3)cc2)cc1` the same measures were 30.1%, 46.9%, 28.6% and 45%.

The values above are taken from ChEMBL document CHEMBL1949503, “Design, synthesis, theoretical calculations and biological evaluation of new non-symmetrical choline kinase inhibitors” (Eur J Med Chem, 2012).
